These results are taken from ChEMBL document CHEMBL1121913, “Inactivation of liver alcohol dehydrogenases and inhibition of ethanol metabolism by ambivalent active-site-directed reagents” (J Med Chem, 1981).

One data set concerns Rattus norvegicus. Briefly: Percent inhibition of rate of ethanol metabolism in rats at dose 0.13 mmol/kg. The format is functional. Summed up:
(§1)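 Male Sprague-Dawley rats (160–200 g), two per experiment; compound suspended in sterile 0.9% saline, single i.p. dose 22–24 h before i.p. ethanol 2 g/kg (40% w/v in saline). Tail-vein blood ethanol by GC (1-propanol internal standard); elimination rate = β slope × dose/extrapolated zero-time level. Liver ADH afterwards: homogenate activity with ethanol/NAD⁺ minus 10 mM pyrazole control, per mg protein.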

The target of data set [1] is T1, Alcohol dehydrogenase (Equus caballus) (UniProt P00327+P00328). Briefly: The compound was tested for the ability to inactivate horse liver alcohol dehydrogenase in the presence of 1 mM NAD+k.
Data set [2] has as its target T1, Alcohol dehydrogenase (Equus caballus). Briefly: The compound was tested for the ability to inactivate horse liver alcohol dehydrogenase in the absence of NAD+k.
The nature of data set [3]: Percent inhibition of Alcohol dehydrogenase activity in rat liver at dose 0.13 mmol/kg. Type of data set: tissue-based. Summed up:
as §1

Data set [4] is described as follows: The compound was tested for the ability to inactivate mouse liver alcohol dehydrogenase in the absence of NAD+K. Summed up: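 Mouse liver ADH, fourfold purified ((NH₄)₂SO₄ 45–65% cut, DEAE-cellulose), incubated at about 0.2 mg/mL with 0.2 mM reagent in 0.1 M Na₂P₂O₇ pH 8, 25 °C; coenzyme, when present, added 1 min before inactivator. Apparent second-order rate constant derived assuming reaction first order in reagent.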

Data set [5] is described as follows: Toxic effect in rats. Type of data set: toxicity, organism-based. The settings on record: rat, in vivo. Summed up:
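Male Sprague-Dawley rats (160–200 g), two per dose; single i.p. dose of compound suspended in sterile 0.9% saline. Acute lethality scored over 24 h after dosing.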

The test system of data set [6] is Mus musculus. The experiment in a line: Percent inhibition of recovery of rotarod performance in mice at dose 0.13 mmol/kg. Type of data set: functional. Summed up: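 Mice trained to hang on a 2-cm rod rotating at 7 rpm, two 15-min periods. Reagent given ip 22 h before ethanol 3 g/kg; five mice per dose, five vehicle controls. Impairment = 100(15 − minutes on rod)/15, probit-transformed; t1/2 for regaining 50% performance by regression. Inhibition = [t1/2(treated) − t1/2(control)]/t1/2(treated).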
(In the rotarod test animals must keep their balance on a rotating rod.)

Data set [7] has as its system Mus musculus. Briefly: Percent inhibition of rate of ethanol metabolism in mice at dose 0.13 mmol/kg. The format is functional. Summed up:
(§2)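 Fed male Swiss-Webster mice (20–25 g), four or five per group; compound suspended in sterile 0.9% saline, single i.p. dose 22–24 h before i.p. ethanol 3 g/kg (40% w/v in saline). Tail-vein blood ethanol by GC (1-propanol internal standard); elimination rate = β slope × dose/extrapolated zero-time level. Liver ADH afterwards: homogenate activity with ethanol/NAD⁺ minus 10 mM pyrazole control, per mg protein.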

A short description of data set [8]: The compound was tested for the ability to inactivate mouse liver alcohol dehydrogenase in the presence of 1 mM NAD+K; Slow inactivation.
Data set [9] addresses T2, Alcohol dehydrogenase (Homo sapiens) (UniProt P07327+P08319+P00325+P00326+P40394+P11766+P28332). The experiment in a line: The compound was tested for the ability to inactivate human liver alcohol dehydrogenase in the absence of NAD+K. Summed up: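 Human liver ADH purified by CM- and DEAE-cellulose chromatography and (NH₄)₂SO₄ precipitation, with 5% ethanol removed by dialysis. Enzyme about 0.2 mg/mL with 0.2 mM reagent in 0.1 M Na₂P₂O₇, pH 8, 25 °C, no coenzyme. Apparent second-order rate constant assumes first order in reagent.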

Data set [10] can be described thus: The compound was tested for the ability to inactivate rat liver alcohol dehydrogenase in the absence of NAD+K. Summed up:
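Rat liver enzyme purified 15-fold ((NH₄)₂SO₄ 35–75%, DEAE-cellulose). Inactivation with 0.2 mM reagent, 0.1 M pyrophosphate buffer pH 8, 25 °C, enzyme near 0.2 mg/mL; NAD⁺ preincubated 1 min with enzyme before reagent addition. Apparent second-order constants computed on assumption of first-order dependence on reagent.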

Data set [11] is described as follows: Percent inhibition of Alcohol dehydrogenase activity in mice liver at dose 0.13 mmol/kg. The format is tissue-based. Summed up: as §2
The target in data set [12] is T2, Alcohol dehydrogenase (Homo sapiens). Briefly: The compound was tested for the ability to inactivate human liver alcohol dehydrogenase in the presence of 1 mM NAD+k. Summed up: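 Human liver ADH, purified on carboxymethyl- and DEAE-cellulose plus (NH₄)₂SO₄ (60%) with 5% ethanol throughout, ethanol dialysed out. Inactivation at 25 °C in 0.1 M Na₂P₂O₇, pH 8, enzyme about 0.2 mg/mL, 0.2 mM reagent; NAD⁺ added 1 min before reagent where used. Apparent second-order constant calculated assuming first order in reagent.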

Data set [13] can be described thus: Toxic effect in mice. The format is toxicity, organism-based. The following applies: mouse, in vivo. Summed up:
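Male Swiss-Webster mice (20–25 g); single i.p. dose of compound suspended in sterile 0.9% saline. Acute lethality scored over 24 h; LD₅₀ with limits at p ≤ 0.05 from three doses on 15 mice.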

As usually defined, the inhibition in vivo is the relative decrease from the control value, in per cent. The low end stands for a weak effect, the high end for a strong effect. The inhibition is the change of the read-out against control, counted positive when it falls. A lower inhibition goes with little suppression. The term LD50 denotes the dose at which mortality reaches 50%. Low readings indicate greater toxicity, high ones lower toxicity.

As to `NC(=O)CBr`, the values for the inhibition in vivo at 130 µmol/kg with Rattus norvegicus, in the data set with Mus musculus [6] and with Mus musculus [7] were 11%, 28% and 18%, respectively. The Rate constant is 0.000167 M⁻¹ s⁻¹ in data set [1]; 0.0267 M⁻¹ s⁻¹ in [2]; 0.147 M⁻¹ s⁻¹ in data set [4]; “Slow inactivation” in [8]; 0.0483 M⁻¹ s⁻¹ in [9]; 0.0883 M⁻¹ s⁻¹ in data set [10]. Also, the Rate constant in data set [12] was 0.0483 M⁻¹ s⁻¹. Also, the results for the inhibition in [3] and in data set [11] were 0% and 27%, respectively. The LD50 in data set [5] and in data set [13] was 270 µmol/kg throughout.
